SENP8 block-1: SENP8 protease inhibition; Q96LD8; purified SENP8, Z-RLRGG-aminoluciferin cleavage, luminescence; inhibition, % at 10 µM; 1.2% of 330,000 active; in the data active means inhibition above about 50%
Target sequence (Q96LD8 whole entry, looked up): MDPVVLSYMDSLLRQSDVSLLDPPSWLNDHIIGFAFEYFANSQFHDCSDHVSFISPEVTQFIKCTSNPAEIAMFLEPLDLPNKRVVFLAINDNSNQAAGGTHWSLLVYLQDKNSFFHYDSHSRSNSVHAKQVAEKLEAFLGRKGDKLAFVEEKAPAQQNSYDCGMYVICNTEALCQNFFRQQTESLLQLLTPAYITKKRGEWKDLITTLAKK
SENP1 FRET inh: blocks the human SENP1 SUMO protease catalytic domain. inhibition, % at 10 µM. recombinant SENP1 catalytic domain, CyPet-SUMO1-YPet FRET cleavage. 0.21% of 360,000 active. Q9P0U3. AID 624204;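 active means inhibition at least 30% at 10 µM, raw YFP signal under a set limit, fluorescence ratio 0.5 to 1.5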;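 further: 0% = enzyme with DMSO and 100% = no enzyme wells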
Target sequence (Q9P0U3 419-644 limits assumed): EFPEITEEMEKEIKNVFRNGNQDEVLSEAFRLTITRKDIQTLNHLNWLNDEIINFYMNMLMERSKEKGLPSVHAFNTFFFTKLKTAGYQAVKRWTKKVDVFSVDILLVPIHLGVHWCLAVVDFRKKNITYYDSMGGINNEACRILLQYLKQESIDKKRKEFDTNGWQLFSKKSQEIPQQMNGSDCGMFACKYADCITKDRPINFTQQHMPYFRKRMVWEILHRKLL
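Assay system – human recombinant His6-tagged SENP1 catalytic domain enzyme · Input – SENP1 enzyme, 20 pM final · Buffer or medium – Tris pH 8 buffer plus EDTA, NaCl, BME, BSA, NP40, catalase · Schedule – 50 min reaction at room temperature · Technique – FRET read of cyan and yellow fluorescence · Control set – no-enzyme wells low, DMSO-plus-enzyme wells high control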
SENP7 inh: inhibitors of human SENP7 protease. AID 434973. Q9BQF6. inhibition, % at 5 µM. recombinant SENP7, Z-RLRGG-aminoluciferin luminescence, 40 min. 1.5% of 330,000 active;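 active means inhibition above about 50% at the single test dose, limit read from the data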;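 further: plate controls were DMSO with enzyme for no effect and no enzyme buffer wells for full effect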
HSP90 refold inh: HSP90 refolding inhibition in rabbit reticulocyte lysate; luciferase refolding luminescence, 3 h; inhibition, % at 5.6 µM; 0.91% of 290,000 active; AID 1789;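 active means inhibition above the screen-wide mean plus 3 SD, computed separately per campaign, cut at about 16% in these data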;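 further: 0% = DMSO wells and 100% = 60 µM geldanamycin wells; inhibitors lower the luminescence because luciferase stays unfolded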
SENP8 block-2: SENP8 (human) protease inhibition | inhibition, % at 20 µM | 0.64% of 360,000 active | recombinant SENP8, Nedd8 substrate fluorescence; in the data active means inhibition mostly above about 40%, no sharp cut-off; inactive means mostly below about 27%
SENP6 block: inhibitors of human SENP6 protease | inhibition, % at 10 µM | Q9GZR1 | Recombinant SENP6 catalytic domain, aminoluciferin luminescence | 1.8% of 330,000 active;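 active means inhibition above about 50% at the single tested dose, limit read from the data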;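 further: plate controls were DMSO wells with enzyme for no effect and DMSO wells lacking enzyme for full effect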
Numbers without * were called inactive; / = no result shown. Rows were chosen to be rich in hits. Some 2.9% of all compounds tested hit in one or more screens of this group.

SMILES	SENP8 block-1	SENP1 FRET inh	SENP7 inh	HSP90 refold inh	SENP8 block-2	SENP6 block
Cc1ccc(C(=O)N/N=C/c2ccc3c(c2)OCO3)o1	35.5	-1.7	58.9*	-2.7	-124.6	61.4*
COc1ccc(CCc2nnc(CCC(=O)NCc3cnc4ccccn34)o2)cc1	2.6	-1.5	7.6	3.6	-23.1	-0.6
CCc1ncc(CN2CCC(C(=O)Nc3cccc(-c4cscn4)c3)CC2)cn1	-4.1	-3.0	9.1	1.1	8.3	-12.1
CC1CN(S(=O)(=O)c2cccc(C(=O)NCC(c3cccs3)N3CCOCC3)c2)CC(C)O1 (stereo not given)	/	-2.7	/	/	7.7	/
CC1=NN(c2ccccc2)C(=O)C1	-5.2	3.0	-2.8	4.9	49.1*	-8.1
COc1ccc(NC(=O)/C(C#N)=C/c2ccc(-c3ccccc3C(=O)O)o2)cc1	1.9	-15.4	1.0	2.1	15.7	8.1
COCc1c(C(=O)OCC(=O)N2c3ccccc3CC2C)oc2ccccc12 (stereo not given)	1.7	-0.5	8.3	1.7	12.7	-19.3
O=C(NC(=S)Nc1ccc2c(c1)C(=O)c1ccccc1C2=O)c1ccc(F)cc1	52.5*	/	63.5*	3.8	/	77.8*
OC(COCC1CC=CCC1)Cn1cnc2ccccc21 (stereo not given)	7.7	-3.6	-2.8	-0.1	19.7	8.5
O=C1c2ccccc2C(=O)c2c1cccc2N1CCOCC1	5.6	1.8	5.2	5.7	42.6*	13.6
CCC1(c2ccccc2)NC(=O)N(CC(=O)N(CC(=O)Nc2ccccc2C(F)(F)F)Cc2ccco2)C1=O (stereo not given)	-4.3	3.7	1.1	/	3.4	2.2
O=C(NCc1ccccc1)c1cccc(COc2ccccc2Cl)c1	-11.5	1.2	-9.3	16.7*	9.9	3.7
COc1ccc(C)cc1NC(=O)c1cc2c(s1)CCC2	3.4	2.1	5.8	0.5	-0.2	7.5
CCCC(=O)NC(c1ccccc1OC)c1ccc2cccnc2c1O (stereo not given)	-8.5	2.2	-8.0	24.4*	16.5	1.0
N#CNc1nc(O)cc(=O)[nH]1	7.3	29.3*	-1.3	3.0	-53.0	21.2
Cc1cc(Br)ccc1NC(=O)CN(C)C(=O)C1=COCCO1	-7.2	0.7	-6.5	/	10.0	-10.9
COc1cc(SC)ccc1C(=O)Nc1cccc(C)n1	27.1	1.2	44.5	-0.1	15.4	-19.4
Cc1cc(C)c(Nc2cc(S(=O)(=O)O)c(N)c3c2C(=O)c2ccccc2C3=O)c(C)c1	/	-28.1	/	-0.8	48.4*	/
COc1ccc(/C=C2/C(=O)N(c3cccc(F)c3)N=C2C)c(OC)c1	-2.3	1.0	48.9	3.6	41.0*	20.1
O=[N+]([O-])c1cc2oc3c(c2c(C=NCc2ccccc2)c1O)CCCC3	7.6	46.0*	3.9	1.6	30.8	1.5
O=S1(=O)CCOCCCN1Cc1ccccc1Br	-6.0	-0.3	-4.2	-2.9	12.0	-18.0
Nc1[nH]n(-c2ccccc2)c(=O)c1N=Nc1ccc2c(c1)OCO2	51.5*	4.9	68.7*	-1.7	52.3*	64.5*
CCOc1cc(CNc2ccc(O)cc2)cc(Br)c1OCc1ccccc1F	4.3	9.6	15.9	1.3	40.7*	-10.6
Oc1ccc(Br)cc1/C=N/N1CCCCC1	84.5*	-1.2	53.3*	0.3	14.6	94.3*
Cc1ccc(C(=O)c2coc3c2C(=O)C(=O)c2ccccc2-3)cc1	2.8	2.8	-2.3	4.7	55.9*	23.1
SMILES	SENP8 block-1	SENP1 FRET inh	SENP7 inh	HSP90 refold inh	SENP8 block-2	SENP6 block
COC(=O)c1ccc(CSCc2ccc(C#N)cc2)cc1	-5.7	/	-3.2	1.0	/	-8.6
O=C(CNC(=O)/C=C/c1ccco1)N=Nc1c(O)[nH]c2ccccc12	-9.7	5.1	2.4	1.6	14.8	7.0
CC(=O)c1ccc2c(c1)C1C=CCC1C(c1ccncc1)N2 (stereo not given)	6.9	37.6*	17.8	-0.1	16.3	36.8
Cc1cccc(CSc2ccc(-c3ccco3)nn2)c1	11.4	0.4	-4.3	-1.6	3.2	51.5*
CN(Cc1ccccc1)c1nc2nonc2nc1N1CCCC(CN2CCCC2=O)C1 (stereo not given)	-2.6	0.9	3.0	-0.1	27.3	-5.3
COc1ccccc1N1CCN(C(=O)CCNS(=O)(=O)c2ccc3c(c2)CCC(=O)N3)CC1	1.0	0.3	-8.5	16.3*	17.9	-1.2
O=C(Nc1ccc(Cl)c(Cl)c1)Nc1nccs1	35.7	-5.0	25.9	0.9	29.3	64.7*
O=[N+]([O-])c1ccc(Cl)c2c1C1C=CCC1C(c1ccccn1)N2 (stereo not given)	-5.6	4.6	0.3	-2.2	42.5*	8.8
CCCCNC(=O)C[C@@H]1C[C@@]2(C(=O)OCC)CCC=C2N(Cc2ccc(Cl)cc2Cl)C1=O	/	-0.4	/	/	3.8	/
Cc1ccc(CSc2nnc(SCC(=O)N/N=C/c3ccc(C(=O)O)cc3)s2)cc1	71.8*	0.8	55.1*	12.9	10.0	91.7*
O=[N+]([O-])c1ccc(N2CCN(c3cccc(Cl)c3)CC2)cn1	-13.6	0.7	-8.8	1.5	20.9	-9.8
Cc1ccc(OC(=O)c2cccc([N+](=O)[O-])c2)c(-n2nc3ccccc3n2)c1	86.7*	-2.7	90.0*	-4.9	15.8	93.0*
Cc1cc(/C=N/Nc2ccc([N+](=O)[O-])cn2)c(C)n1-c1ccc(C(=O)O)cc1	-3.5	-1.7	1.6	0.0	49.9*	1.9
CCN(CC)S(=O)(=O)N1CCC(C(=O)NC2CCCc3ccccc32)CC1 (stereo not given)	4.1	0.4	9.4	1.1	10.7	6.7
CC1=NN(c2ccccc2)C(=O)/C1=C/C=C/C=C/N(C)C	6.4	32.8*	5.7	-2.7	23.0	0.9
Cc1ccccc1/C=C1\Oc2ccccc2C1=O	62.9*	-3.2	51.1*	/	-26.8	78.5*
COc1ccc(NS(=O)(=O)c2ccc(NC(=S)NC(=O)c3cccnc3)cc2)nn1	2.2	0.7	-1.5	-0.6	0.0	11.6
O=C1Nc2ccccc2SC1=Cc1ccccc1	/	0.9	/	/	-4.9	/
COc1cc(OC)c(-c2c3cc(O)c(=O)cc-3oc3cc(O)c(O)cc23)cc1OC	-6.7	87.7*	-6.3	0.7	24.5	17.6
Oc1ccc(N=Nc2cccc(C(F)(F)F)c2)cc1C=Nc1ccc(N2CCOCC2)cc1	43.0	9.0	11.3	4.6	35.6*	65.9*
NS(=O)(=O)c1ccc2nc(NC(=O)Nc3ccc(F)cc3)sc2c1	-15.0	-5.7	-10.8	2.2	-5.6	-11.1
CSc1nc2n(n1)C(c1ccccn1)C1=C(CC(C)(C)CC1=O)N2 (stereo not given)	-5.2	2.4	-6.1	-2.6	-253.2	-14.2
CCOC(=O)c1ccccc1NC(=O)Cn1c(=O)n(Cc2ccccc2)c(=O)c2c(C)c(C)sc21	-7.7	-1.1	5.5	0.0	13.9	-1.7
O=C1CCCC2=C1Sc1ccccc1N2	2.1	51.8*	-0.2	4.3	17.8	6.5
CCOC(=O)C(CCCCP(=O)(c1ccccc1)c1ccccc1)(NC(C)=O)C(=O)OCC	-3.8	1.9	0.4	6.1	0.4	-7.5
CCOC(=O)C1=C(C)NC(=O)NC1c1ccsc1 (stereo not given)	-3.6	-0.8	-0.4	-3.9	13.0	-2.6
O=C(NCc1ccco1)C(c1ccncc1)N(C(=O)Cn1nnc2ccccc21)c1ccccc1F (stereo not given)	-2.3	-1.0	-2.8	6.0	14.4	-24.8

Source: PubChem BioAssay (several laboratories)
